Measured values as given in ChEMBL document CHEMBL1157065, “Synthesis and evaluation of some new substituted benzothiazepine and benzoxazepine derivatives as anticonvulsant agents” (Eur J Med Chem, 2010).

Tests used:
[1] = Acute toxicity in ip dosed mouse; assay type: organism-based; conditions: in vivo, read-out: ALD50
[2] = tested on: Rattus norvegicus; test: Anticonvulsant activity in Charles foster rat assessed as protection against maximal electroshock-induced seizures at 30 mg/kg, ip administered 1 hr before electroshock challenge; assay type: functional; conditions: route intraperitoneal
Method in brief: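 Charles Foster rats of either sex, 90–150 g, in groups of ten, dosed i.p. with test drug or phenytoin sodium 30 mg/kg. 1 h after dosing, shock of 150 mA delivered by convulsiometer through ear electrodes for 2 s. Presence or absence of extensor response recorded.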

| Structure (SMILES) | LD50 [1] | Activity [2] |
| --- | --- | --- |
| COc1ccc(N/C=C2\C(c3ccc(O)cc3)=Nc3ccccc3OC2c2cccc(OC)c2)cc1 (configuration not stated) | > 1000 mg/kg | 70% |
| Oc1ccc(C2=Nc3ccccc3OC(c3ccccc3Cl)C2)cc1 (configuration not stated) | > 1000 mg/kg | 70% |
| Oc1ccc(C2=Nc3ccccc3SC(c3ccc(Cl)cc3)C2)cc1 (configuration not stated) | > 1000 mg/kg | 70% |
| Oc1ccc(C2=Nc3ccccc3OC(c3ccc(Cl)cc3)C2)cc1 (configuration not stated) | > 1000 mg/kg | 60% |
| Oc1ccc(C2=Nc3ccccc3OC(c3ccc(O)cc3)C2)cc1 (configuration not stated) | > 1000 mg/kg | 70% |
| COc1cccc(C2Sc3ccccc3N=C(c3ccc(O)cc3)/C2=C\Nc2ccc(Cl)cc2)c1 (configuration not stated) | > 1000 mg/kg | 40% |
| COc1ccc(N/C=C2\C(c3ccc(O)cc3)=Nc3ccccc3SC2c2cccc(OC)c2)cc1 (configuration not stated) | > 1000 mg/kg | 50% |
| Oc1ccc(C2=Nc3ccccc3OC(c3ccccc3O)C2)cc1 (configuration not stated) | > 1000 mg/kg | 60% |
| COc1cccc(C2Oc3ccccc3N=C(c3ccc(O)cc3)/C2=C\Nc2ccc(Cl)cc2)c1 (configuration not stated) | > 1000 mg/kg | 30% |
| Oc1ccc(C2=Nc3ccccc3OC(c3ccccc3Cl)/C2=C/Nc2ccc(Cl)cc2)cc1 (configuration not stated) | > 1000 mg/kg | 50% |
| Oc1ccc(C2=Nc3ccccc3OC(c3ccc(Cl)cc3)/C2=C/Nc2ccc(Cl)cc2)cc1 (configuration not stated) | > 1000 mg/kg | 60% |
| COc1ccc(N/C=C2\C(c3ccc(O)cc3)=Nc3ccccc3OC2c2ccccc2Cl)cc1 (configuration not stated) | > 1000 mg/kg | 60% |
| Oc1ccc(C2=Nc3ccccc3SC(c3ccccc3Cl)/C2=C/Nc2ccc(Cl)cc2)cc1 (configuration not stated) | > 1000 mg/kg | 70% |
| Oc1ccc(C2=Nc3ccccc3SC(c3ccccc3Cl)C2)cc1 (configuration not stated) | > 1000 mg/kg | 80% |
| Oc1ccc(C2=Nc3ccccc3SC(c3ccccc3O)C2)cc1 (configuration not stated) | > 1000 mg/kg | 70% |
| Oc1ccc(C2=Nc3ccccc3SC(c3ccc(O)cc3)C2)cc1 (configuration not stated) | > 1000 mg/kg | 60% |

| Structure (SMILES) | LD50 [1] | Activity [2] |
| --- | --- | --- |
| COc1cccc(C2CC(c3ccc(O)cc3)=Nc3ccccc3O2)c1 (configuration not stated) | > 1000 mg/kg | 20% |
| COc1cccc(C2CC(c3ccc(O)cc3)=Nc3ccccc3S2)c1 (configuration not stated) | > 1000 mg/kg | 30% |
| COc1ccc(N/C=C2\C(c3ccc(O)cc3)=Nc3ccccc3OC2c2ccc(Cl)cc2)cc1 (configuration not stated) | > 1000 mg/kg | 50% |
| Oc1ccc(C2=Nc3ccccc3SC(c3ccc(Cl)cc3)/C2=C/Nc2ccc(Cl)cc2)cc1 (configuration not stated) | > 1000 mg/kg | 70% |
| Oc1ccc(C2=Nc3ccccc3SC(c3ccccc3O)/C2=C/Nc2ccc(Cl)cc2)cc1 (configuration not stated) | > 1000 mg/kg | 60% |
| Oc1ccc(C2=Nc3ccccc3SC(c3ccc(O)cc3)/C2=C/Nc2ccc(Cl)cc2)cc1 (configuration not stated) | > 1000 mg/kg | 60% |
| COc1ccc(N/C=C2\C(c3ccc(O)cc3)=Nc3ccccc3SC2c2ccccc2Cl)cc1 (configuration not stated) | > 1000 mg/kg | 90% |
| COc1ccc(N/C=C2\C(c3ccc(O)cc3)=Nc3ccccc3SC2c2ccc(Cl)cc2)cc1 (configuration not stated) | > 2000 mg/kg | 70% |
| COc1ccc(N/C=C2\C(c3ccc(O)cc3)=Nc3ccccc3SC2c2ccccc2O)cc1 (configuration not stated) | > 1000 mg/kg | 70% |
| COc1ccc(N/C=C2\C(c3ccc(O)cc3)=Nc3ccccc3OC2c2ccccc2O)cc1 (configuration not stated) | > 1000 mg/kg | 60% |
| COc1ccc(N/C=C2\C(c3ccc(O)cc3)=Nc3ccccc3SC2c2ccc(O)cc2)cc1 (configuration not stated) | > 1000 mg/kg | 60% |
| Oc1ccc(C2=Nc3ccccc3OC(c3ccccc3O)/C2=C/Nc2ccc(Cl)cc2)cc1 (configuration not stated) | > 1000 mg/kg | 60% |
| Oc1ccc(C2=Nc3ccccc3OC(c3ccc(O)cc3)/C2=C/Nc2ccc(Cl)cc2)cc1 (configuration not stated) | > 1000 mg/kg | 70% |
| COc1ccc(N/C=C2\C(c3ccc(O)cc3)=Nc3ccccc3OC2c2ccc(O)cc2)cc1 (configuration not stated) | > 1000 mg/kg | 50% |
| O=C1N=C([O-])NC1(c1ccccc1)c1ccccc1.[Na+] [PHENYTOIN SODIUM] |  | 80% |
| CC(O)CO (configuration not stated) [PROPYLENE GLYCOL] |  | 0% |
